Assay type in all cases: functional
One assay deals with K562. Briefly: Growth inhibition of human K-562 cells after 48 hrs by sulforhodamine B assay. The conditions noted are these: K562, 48 h. The method in brief: (§1)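 Sulforhodamine B colorimetric assay following the NCI standard protocol, with doxorubicin as positive control. Each compound was tested at four concentrations in 10-fold dilutions (0.25 to 250). GI50, the concentration giving 50% growth reduction versus untreated control cells, was derived from dose–response curves.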
In general terms: The SRB assay estimates cell density from bound dye.

Assay [1] can be described thus: Growth inhibition of human NCI-460 cells after 48 hrs by sulforhodamine B assay. The conditions noted are these: NCI-460, 48 h. The method, boiled down: as §1
The subject of the next assay is UACC-62. Put plainly: Growth inhibition of human UACC-62 cells after 48 hrs by sulforhodamine B assay. To be noted: UACC-62, 48 h. The method, boiled down: as §1
The subject of another assay is MCF7. Briefly: Growth inhibition of human MCF7 cells after 48 hrs by sulforhodamine B assay. To be noted: MCF7, 48 h. The method in brief: as §1
The next assay has as its system OVCAR. Put plainly: Growth inhibition of human OVCAR cells after 48 hrs by sulforhodamine B assay. The method, boiled down: as §1
Assay [2] can be described thus: Growth inhibition of human PCO3 cells after 48 hrs by sulforhodamine B assay. The conditions noted are these: PCO3, 48 h. The method, boiled down: as §1
Another assay has as its system HT-29. Briefly: Growth inhibition of human HT-29 cells after 48 hrs by sulforhodamine B assay. To be noted: HT-29, 48 h. The method in brief:
as §1

A further assay relates to 786-0. Put plainly: Growth inhibition of human 786-0 cells after 48 hrs by sulforhodamine B assay. To be noted: 786-0, 48 h; for CC50: read-out: LC50 (the source's name). The method, boiled down:
as §1

The results in this text go back to ChEMBL document CHEMBL1151684, “Synthesis and antitumoral activity of novel 3-(2-substituted-1,3,4-oxadiazol-5-yl) and 3-(5-substituted-1,2,4-triazol-3-yl) beta-carboline derivatives” (2008).

A value given as a limit tells only on which side of the number the result lay.

As a reminder, the GI50 is the concentration that inhibits growth by half. Higher therefore signals lower sensitivity of the cells. As usually defined, the TGI is the concentration giving total growth inhibition. High values mean lower sensitivity of the cells, low ones greater sensitivity of the cells.

Turning to `Nn1c(-c2cc3c([nH]c4ccccc43)c(-c3ccccc3)n2)n[nH]c1=S`, the GI50 is 9.93 µM with K562; 1.59 µM in assay [1]; 24.3 µM in the assay on UACC-62; 15 µM with MCF7; 12 µM in the assay with OVCAR; 10.9 µM in assay [2]. For the same compound, the figures for the GI50 with HT-29 and in the assay on 786-0 were 15 µM and 10.9 µM, respectively. Besides, the TGI in the assay with K562 was more than 100 µM; in assay [1] it was 54.7 µM; in the assay with UACC-62, more than 100 µM; with MCF7 it was 32.5 µM; in the assay with OVCAR, 25.3 µM; in assay [2], 30.6 µM. Besides, the TGI in the assay on HT-29 came out at 86.9 µM; in the assay on 786-0, 49.4 µM. Further, in assay [1], the LC50 (concentration for 50% net cell kill) is more than 100 µM. The LC50 (concentration killing 50% of cells) (in the assay on MCF7; in assay [2]) was more than 100 µM in each case. This compound also displayed an LC50 (concentration killing 50% of the cells, NCI protocol) in the assay on OVCAR of 52.5 µM. The CC50 with 786-0 was more than 100 µM.

As for `CSc1nnc(-c2cc3c([nH]c4ccccc43)c(-c3ccc([N+](=O)[O-])cc3)n2)o1`, the GI50 (in the assay on K562; in assay [1]; with UACC-62; in the assay on MCF7; in the assay with OVCAR; in assay [2]) was more than 100 µM throughout. For the same compound, the GI50 in the assay with HT-29 and in the assay on 786-0 was more than 100 µM in each case.

Regarding `COc1cc(-c2nc(-c3nnc(SC)o3)cc3c2[nH]c2ccccc23)ccc1O`, the GI50 in the assay on K562 stood at 22.6 µM; in assay [1] it was 4.82 µM; with UACC-62, 17.8 µM; with MCF7 it was 12.7 µM; with OVCAR, 16.4 µM; in assay [2] it was 7.53 µM. The GI50 in the assay with HT-29 came out at 7.31 µM; in the assay with 786-0 it was 15.3 µM. Moreover, the TGI was more than 100 µM with K562; more than 100 µM in assay [1]; 48.6 µM in the assay with UACC-62; 28.1 µM with MCF7; 59.8 µM in the assay on OVCAR; 39.4 µM in assay [2]. Moreover, the TGI came out at 39.4 µM in the assay on HT-29 and 36.3 µM with 786-0. Besides, the LC50 (concentration killing 50% of cells, NCI protocol) in the assay on UACC-62 was more than 100 µM. Further, the LC50 (concentration killing 50% of cells) is 61.2 µM with MCF7 and more than 100 µM in assay [2]. Also, in the assay with HT-29, the LC50 (concentration killing 50% of the cells present at the start) was more than 100 µM. In addition, the CC50 in the assay on 786-0 was more than 100 µM.

On to `CN(C)c1ccc(-c2nc(-c3n[nH]c(=S)o3)cc3c2[nH]c2ccccc23)cc1`, for which the GI50 was determined as 9.55 µM in the assay on K562; 19.1 µM in assay [1]; 23.8 µM with UACC-62; 18.8 µM in the assay with MCF7; 14.7 µM in the assay on OVCAR; 14.7 µM in assay [2]. Besides, the figures for the GI50 in the assay on HT-29 and in the assay with 786-0 were 40.5 µM and 14.7 µM, respectively.

On to `Nn1c(-c2cc3c([nH]c4ccccc43)c(-c3ccccc3Cl)n2)n[nH]c1=S`, for which the GI50 came to 62.4 µM in the assay with K562; 15.4 µM in assay [1]; 20.2 µM with UACC-62; 70.1 µM in the assay on MCF7; 6.8 µM in the assay on OVCAR; 24.7 µM in assay [2]. Also, the values for the GI50 in the assay with HT-29 and with 786-0 were 33 µM and 39.5 µM, respectively. The TGI with K562 was more than 100 µM; in assay [1] it was 38 µM; in the assay with UACC-62, 86.1 µM; with MCF7 it was more than 100 µM; in the assay with OVCAR it was 49.9 µM; in assay [2], more than 100 µM. The compound also came in with a TGI in the assay on HT-29 of more than 100 µM. In assay [1], this compound came in with an LC50 (concentration for 50% net cell kill) of more than 100 µM. Besides, the LC50 (concentration killing 50% of cells, NCI protocol) with UACC-62 was more than 100 µM. This compound also came in with an LC50 (concentration killing 50% of the cells, NCI protocol) in the assay on OVCAR of more than 100 µM. In the assay with 786-0, the CC50 is more than 100 µM.

Take `CN(C)c1ccc(-c2nc(-c3n[nH]c(=S)n3N)cc3c2[nH]c2ccccc23)cc1`: the GI50 in the assay on K562 is more than 100 µM; in assay [1], 0.2 µM; in the assay on UACC-62 it was 50.4 µM; in the assay with MCF7, more than 100 µM; in the assay on OVCAR, more than 100 µM; in assay [2] it was more than 100 µM. The GI50 was more than 100 µM in the assay on HT-29 and 0.97 µM in the assay with 786-0. The TGI in the assay on K562 was more than 100 µM; in assay [1], 71.8 µM; in the assay on UACC-62 it was more than 100 µM; in the assay on MCF7, more than 100 µM; in the assay with OVCAR, more than 100 µM; in assay [2], more than 100 µM. Further, the TGI in the assay on HT-29 is more than 100 µM; in the assay on 786-0, 80 µM. This compound also came in with an LC50 (concentration for 50% net cell kill) in assay [1] of more than 100 µM. The CC50 in the assay with 786-0 is more than 100 µM.

In the case of `CN(C)c1ccc(-c2nc(-c3n[nH]c(=S)[nH]3)cc3c2[nH]c2ccccc23)cc1`, the GI50 was 11.1 µM in the assay with K562; 0.06 µM in assay [1]; 1.74 µM in the assay on UACC-62; 8.63 µM with MCF7; 1.09 µM in the assay on OVCAR; 1.37 µM in assay [2]. For the same compound, the GI50 in the assay with HT-29 worked out at 8.63 µM; in the assay on 786-0 it was 0.04 µM. For the same compound, the TGI is more than 100 µM in the assay on K562; 8.96 µM in assay [1]; more than 100 µM with UACC-62; 37 µM in the assay with MCF7; 7.28 µM in the assay with OVCAR; 6.68 µM in assay [2]. The TGI amounted to 51.5 µM with HT-29 and 1.24 µM in the assay with 786-0. The LC50 (concentration for 50% net cell kill) in assay [1] is more than 100 µM. Moreover, the LC50 (concentration killing 50% of cells) (in the assay with MCF7; in assay [2]) was more than 100 µM each time. The LC50 (concentration killing 50% of the cells, NCI protocol) in the assay with OVCAR amounted to 47.9 µM. In the assay with 786-0, the CC50 stood at 37.3 µM.

Take `S=c1[nH]nc(-c2cc3c([nH]c4ccccc43)c(-c3ccccc3)n2)[nH]1`: the 50% growth inhibitory concentration (GI50) with K562 was 3.2 µM; in assay [1], 6.36 µM; with UACC-62, 6.36 µM; with MCF7, more than 100 µM; with OVCAR, 64.9 µM; in assay [2] it was 4.11 µM. The GI50 with HT-29 worked out at 35.5 µM; with 786-0, 7.56 µM.

For the compound `COc1ccc(-c2nc(-c3nnc(SC)o3)cc3c2[nH]c2ccccc23)cc1`, the GI50 is 0.18 µM with K562; 1.28 µM in assay [1]; 29.1 µM in the assay with UACC-62; 31.2 µM with MCF7; 2.13 µM in the assay on OVCAR; more than 100 µM in assay [2]. For the same compound, the GI50 in the assay with HT-29 and in the assay with 786-0 was more than 100 µM each time. The TGI with K562 was more than 100 µM; in assay [1], 56.6 µM; with UACC-62, more than 100 µM; in the assay with MCF7, more than 100 µM; with OVCAR it was more than 100 µM; in assay [2], more than 100 µM. Besides, the TGI in the assay with HT-29 and with 786-0 was more than 100 µM each time. Besides, the LC50 (concentration for 50% net cell kill) in assay [1] was more than 100 µM.

For the compound `CSc1nnc(-c2cc3c([nH]c4ccccc43)c(-c3ccccc3)n2)n1N`, the GI50 with K562 was 2.04 µM; in assay [1], more than 100 µM; in the assay with UACC-62, more than 100 µM; with MCF7, more than 100 µM; in the assay with OVCAR, more than 100 µM; in assay [2] it was more than 100 µM. Besides, the GI50 in the assay on HT-29 and in the assay on 786-0 was more than 100 µM throughout.

Turning to `CSc1nnc(-c2cc3c([nH]c4ccccc43)c(-c3ccccc3)n2)o1`, the GI50 with K562 stood at 0.43 µM; in assay [1], 3.42 µM; with UACC-62, 99.5 µM; with MCF7 it was 12.2 µM; in the assay with OVCAR, 0.01 µM; in assay [2] it was 23.6 µM. Besides, the values for the GI50 with HT-29 and in the assay on 786-0 were 16.2 µM and 32 µM, respectively. In the assay with K562, this compound showed an LC50 (concentration causing 50% net cell kill) of 74.7 µM. The TGI was 10.4 µM with K562; 74.7 µM in assay [1]; more than 100 µM in the assay on UACC-62; 31.3 µM with MCF7; 0.1 µM with OVCAR; 86.6 µM in assay [2]. The TGI in the assay on HT-29 and in the assay on 786-0 was more than 100 µM in each case. This compound displayed an LC50 (concentration for 50% net cell kill) in assay [1] of more than 100 µM. The LC50 (concentration killing 50% of cells) (in the assay on MCF7; in assay [2]) was more than 100 µM in each case. Further, the LC50 (concentration killing 50% of the cells, NCI protocol) in the assay with OVCAR amounted to 1.6 µM.

Regarding `COc1ccc(-c2nc(-c3n[nH]c(=S)o3)cc3c2[nH]c2ccccc23)cc1`, the GI50 was 26.4 µM in the assay with K562; 9.2 µM in assay [1]; 16.8 µM in the assay with UACC-62; 24.9 µM in the assay with MCF7; more than 100 µM in the assay on OVCAR; 17.3 µM in assay [2]. In addition, the GI50 was 20.3 µM in the assay with HT-29 and 31.6 µM with 786-0. For the same compound, the TGI in the assay on K562 is more than 100 µM; in assay [1] it was more than 100 µM; in the assay on UACC-62, 47.2 µM; in the assay with MCF7 it was 97 µM; with OVCAR, more than 100 µM; in assay [2] it was 41.1 µM. Also, the figures for the TGI in the assay on HT-29 and in the assay on 786-0 were 55.3 µM and more than 100 µM, respectively. Further, in the assay on UACC-62, the LC50 (concentration killing 50% of cells, NCI protocol) was more than 100 µM. In addition, the LC50 (concentration killing 50% of cells) (with MCF7; in assay [2]) was more than 100 µM each time. In the assay on HT-29, this compound gave an LC50 (concentration killing 50% of the cells present at the start) of more than 100 µM.
